Active and inactive are the calls of the source. No cut-off for these calls is given here.
Legend:
[1] = Half life in RPMI media at 10 uM by HPLC analysis; assay type: physicochemical
How it was run: (§1)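 Compound added from DMSO stock to pre-heated RPMI 1640 (1.8 mL) plus 0.2 mL human AB male serum or FBS, or to 2 mL RPMI alone, at final 1 or 10 μM. Samples analysed by HPLC at pH 9.5 (formic acid/ammonia in acetonitrile/water), with conversion taken from the substrate/internal standard peak ratio. Run in triplicate; half-lives ± SD.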

[2] = Half life in RPMI media at 1 uM by HPLC analysis; assay type: physicochemical; how it was run: as §1
[3] = Half life in RPMI media at 1 uM by HPLC analysis in presence of human blood serum; assay type: ADME; how it was run: as §1
[4] = Selectivity ratio of IC50 for MEF to IC50 for human Jurkat T cells; assay type: cell-based; conditions: mouse (MEF) and human (Jurkat T cells), read-out: Ratio IC50
[5] = Selectivity ratio of IC50 for MEF to IC50 for human SK-MEL-2 cells; assay type: cell-based; conditions: mouse (MEF) and human (SK-MEL-2 cells), MEF and SK-MEL-2 cells; read-out: Ratio IC50
MEF = test: Antiproliferative activity against MEF after 72 hrs by MTT assay; assay type: cell-based; conditions: Mus musculus
[6] = Selectivity ratio of IC50 for MEF to IC50 for human HeLa cells; assay type: cell-based; conditions: mouse (MEF) and human (HeLa cells), read-out: Ratio IC50
SK-MEL-2 [7] = test: Antiproliferative activity against human SK-MEL-2 cells after 72 hrs by MTT assay in presence of 5% FBS; assay type: functional, cell-based; conditions: SK-MEL-2, 72 h
How it was run: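 SK-MEL2 grown with reduced serum (5% FBS) to slow proliferation. Compounds added in DMSO (0.1% final), followed by a 72 h MTT proliferation assay.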

[8] = Dissociation constant, pKa of the compound; assay type: physicochemical
SK-MEL-2 [9] = test: Selectivity ratio of IC50 for human SK-MEL-2 cells in presence of 5% FBS to IC50 for human SK-MEL-2 cells in presence of 10% FBS; assay type: functional
Oryctolagus cuniculus = species: Oryctolagus cuniculus; test: Inhibition of cap-independent HCV-IRES-induced translation in rabbit reticulocyte lysate at 500 nM after 1.5 hrs by luciferase reporter gene assay; assay type: functional
How it was run: (§2)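 Capped bicistronic reporter mRNA: cap-dependent firefly luciferase first cistron, HCV IRES-driven Renilla second cistron. Transcribed in vitro with SP6 from the BamHI-linearised plasmid. 200 ng RNA translated in rabbit reticulocyte lysate with 70 mM KCl, 2 mM DTT, RNasin and compound in DMSO (5% v/v final), 30 °C for 1.5 h. Dual luciferase readout. Duplicates, 4 independent assays, mean IC50 by curve fit.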

[10] = Binding affinity to eIF4A1/2 in rabbit reticulocyte lysate assessed as inhibition of cap-dependent translation after 1.5 hrs by dual luciferase reporter gene assay; parameters: species or system Oryctolagus cuniculus; how it was run: as §2
[11] = Antiproliferative activity against human Jurkat T cells after 72 hrs by MTT assay; assay type: functional, cell-based
How it was run: (§3)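 HeLa and SK-MEL2 grown in DMEM, Jurkat in RPMI 1640, each with 10% FBS and penicillin-streptomycin, at 37 °C and 5% CO2. Adherent cells seeded at 2000/well and left to recover overnight; Jurkat seeded at 5000/well with no recovery. Compound added in DMSO (0.1% final), then 72 h incubation and MTT readout.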

SK-MEL-2 [12] = test: Antiproliferative activity against human SK-MEL-2 cells after 72 hrs by MTT assay in presence of 10% FBS; assay type: functional, cell-based; conditions: SK-MEL-2, 72 h; how it was run: as §3
[13] = Antiproliferative activity against human Jurkat T cells assessed as DNA synthesis level after 24 hrs by thymidine incorporation assay; assay type: functional, cell-based
How it was run: (§4)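 Cells kept at 37 °C, 5% CO2 with penicillin-streptomycin and 10% FBS. Adherent lines seeded at 2000 cells/well and left to recover overnight; Jurkat seeded at 5000 cells/well with no recovery period. Compound added in DMSO (0.1% final, vehicle-only control) at 0.001–100 nM over 10 wells. DNA synthesis read out after 24 h. Mean IC50 from at least 3 independent assays.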

HaCaT = test: Antiproliferative activity against human HaCaT cells assessed as DNA synthesis level after 24 hrs by thymidine incorporation assay; assay type: functional, cell-based; how it was run: as §4
RKO = test: Antiproliferative activity against human RKO cells assessed as DNA synthesis level after 24 hrs by thymidine incorporation assay; assay type: functional, cell-based; how it was run: as §4
HeLa = test: Antiproliferative activity against human HeLa cells assessed as DNA synthesis level after 24 hrs by thymidine incorporation assay; assay type: functional, cell-based; how it was run: as §4
[14] = target: T1, DNA polymerase subunit gamma-1 (Homo sapiens, UniProt P54098); test: Inhibition of DNA polymerase-gamma (unknown origin) assessed as incorporation of Br(d)UTP by colorimetric analysis
T1 sequence (P54098 whole entry): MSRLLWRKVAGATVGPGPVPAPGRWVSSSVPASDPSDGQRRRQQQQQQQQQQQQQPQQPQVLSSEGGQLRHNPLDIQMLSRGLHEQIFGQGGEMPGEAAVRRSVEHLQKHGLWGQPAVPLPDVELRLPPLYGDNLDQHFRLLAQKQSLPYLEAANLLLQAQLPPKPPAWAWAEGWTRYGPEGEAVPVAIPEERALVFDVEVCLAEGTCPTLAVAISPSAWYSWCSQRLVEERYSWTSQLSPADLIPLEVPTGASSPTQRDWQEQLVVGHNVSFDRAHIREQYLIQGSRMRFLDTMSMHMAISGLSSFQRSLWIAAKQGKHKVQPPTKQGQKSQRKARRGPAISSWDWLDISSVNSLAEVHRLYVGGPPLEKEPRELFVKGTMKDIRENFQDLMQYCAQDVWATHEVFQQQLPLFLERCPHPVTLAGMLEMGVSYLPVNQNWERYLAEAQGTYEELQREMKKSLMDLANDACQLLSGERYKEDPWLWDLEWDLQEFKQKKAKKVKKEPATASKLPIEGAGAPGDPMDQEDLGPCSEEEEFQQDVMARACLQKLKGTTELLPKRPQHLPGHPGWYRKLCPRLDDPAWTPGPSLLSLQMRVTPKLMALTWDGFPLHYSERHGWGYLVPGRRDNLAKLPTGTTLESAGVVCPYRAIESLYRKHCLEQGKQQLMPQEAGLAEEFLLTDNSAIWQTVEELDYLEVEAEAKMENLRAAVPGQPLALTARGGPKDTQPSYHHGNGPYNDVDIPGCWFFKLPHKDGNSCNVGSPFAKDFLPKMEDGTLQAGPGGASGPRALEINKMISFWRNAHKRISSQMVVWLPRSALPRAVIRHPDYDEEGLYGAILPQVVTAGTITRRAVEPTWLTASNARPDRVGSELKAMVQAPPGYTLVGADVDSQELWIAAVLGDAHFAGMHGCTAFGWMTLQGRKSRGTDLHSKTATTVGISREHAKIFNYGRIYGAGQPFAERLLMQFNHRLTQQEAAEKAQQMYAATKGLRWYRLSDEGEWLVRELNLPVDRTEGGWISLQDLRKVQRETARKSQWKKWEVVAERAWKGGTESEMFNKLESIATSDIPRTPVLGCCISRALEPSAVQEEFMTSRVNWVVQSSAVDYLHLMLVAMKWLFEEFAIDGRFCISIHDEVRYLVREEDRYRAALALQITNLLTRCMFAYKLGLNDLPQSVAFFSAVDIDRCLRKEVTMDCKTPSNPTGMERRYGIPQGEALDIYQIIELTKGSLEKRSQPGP

CC(/C=C/C(C)=C/[C@@H]1Cc2nc(cs2)CCCCC(=O)O[C@@H](C)C/C(C)=C/C=C\C(=O)O1)=C\CN(C)C
t1/2 [1]: 3.25 h
t1/2 [2]: 5.11 h
t1/2 [3]: 24 h
selectivity ratio [4]: 5
selectivity ratio [5]: 5
IC50 (MEF): > 50 nM
selectivity ratio [6]: 5
IC50 (SK-MEL-2 [7]): 30 nM
pKa [8]: 11
Ratio IC50 (SK-MEL-2 [9]): 2
inhibition (Oryctolagus cuniculus): inactive
IC50 [10]: 21.5 nM
IC50 [11]: 11 nM
IC50 (SK-MEL-2 [12]): 13 nM
IC50 [13]: 3 nM
IC50 (HaCaT): 0.9 nM
IC50 (RKO): 1.2 nM
IC50 (HeLa): 4.5 nM
IC50 [14]: 3000 nM

Source: ChEMBL document CHEMBL3124904, “Second-generation derivatives of the eukaryotic translation initiation inhibitor pateamine A targeting eIF4A as potential anticancer agents” (Bioorg Med Chem, 2014)
